Assay [1] has as its system Mus musculus. Description: Anti-obesity activity in 16 hrs fasted C57BL/6 mouse supplemented with normal chow diet assessed as decrease in fasting blood glucose at 20 mg/kg/day, ip administered for 1 week. The class given is functional, organism-based. As to conditions: time 1.0 weeks. The procedure, abridged:
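8-week-old male C57BL/6 mice on normal chow, ip 20 mg·kg−1·day−1 for 7 days. Blood glucose measured randomly fed or after 6 h or 16 h fasting, as the line states. Mean ± SEM, n = 5–9.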

For assay [2], the system named is Mus musculus. Description: Anti-obesity activity in 16 hrs fasted C57BL/6 mouse supplemented with normal chow diet assessed as decrease in blood glucose level at 20 mg/kg/day, ip administered for 1 week measured after 30 mins by intraperitoneal glucose tolerance test. As to conditions: time 1.0 weeks. It is filed as functional, organism-based. The procedure, abridged: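 Male C57BL/6 mice on normal chow, 8 weeks old, given 20 mg·kg−1·day−1 ip daily for 7 days. After 16 h fasting, glucose 2 g/kg body weight ip; blood glucose read during the test. Mean ± SEM, n = 5–9; t test or ANOVA, P < 0.05.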

The test system of assay [3] is Mus musculus. Description: Anti-obesity activity in 16 hrs fasted C57BL/6 mouse supplemented with normal chow diet assessed as decrease in blood glucose level at 20 mg/kg/day, ip administered for 1 week measured after 15 to 30 mins by pyruvate tolerance test. It is filed as functional, organism-based. Particulars: time 1.0 weeks. Put shortly:
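Normal-chow male C57BL/6 mice (8 weeks old) dosed ip at 20 mg·kg−1·day−1 for 7 days. Pyruvate tolerance test: 16 h fast, then pyruvate 2 g/kg body weight ip, blood glucose followed over time. Mean ± SEM, n = 5–9.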

For assay [4], the system named is Mus musculus. Description: Anti-obesity activity in C57BL/6 mouse supplemented with high fat diet assessed as decrease in hepatic G6Pc mRNA expression level at 20 mg/kg/day, ip administered for 1 week measured by RT-qPCR assay. It is filed as functional, organism-based. Particulars: time 1.0 weeks. The procedure, abridged: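 Hepatic G6Pc mRNA in male C57BL/6 mice fed HFD for 14 weeks, then ip 20 mg·kg−1·day−1 for 7 days. Liver RNA extracted with Trizol; SYBR Green RT-qPCR.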

The subject of assay [5] is Mus musculus. Description: Inhibition of lipogenesis in C57BL/6 mouse supplemented with normal chow diet assessed as decrease in ACC protein expression at 20 mg/kg/day, ip administered for 1 week measured by western blot analysis. Particulars: time 1.0 weeks. It is filed as functional, organism-based. Put shortly:
(§1)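 Eight-week-old male C57BL/6 mice on normal chow were given 20 mg·kg−1·day−1 ip daily for 7 days or vehicle. Epididymal WAT was collected. Lipogenic, adipogenic and fatty-acid-oxidation transcripts were quantified by Trizol extraction and SYBR Green RT-qPCR. FAS, ACC, PPARγ and C/EBPα protein were assessed by western blot. n = 5–9; mean ± SEM.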

Assay [6] has as its system Mus musculus. Description: Inhibition of lipogenesis in C57BL/6 mouse supplemented with normal chow diet assessed as effect on ACO mRNA expression at 20 mg/kg/day, ip administered for 1 week measured by RT-qPCR assay. The class given is functional, organism-based. Particulars: time 1.0 weeks. Put shortly:
as §1

Assay [7] deals with Mus musculus. Description: Inhibition of lipogenesis in C57BL/6 mouse supplemented with normal chow diet assessed as decrease in C/EBPalpha mRNA expression at 20 mg/kg/day, ip administered for 1 week measured measured by RT-qPCR assay. It is filed as functional, organism-based. Particulars: time 1.0 weeks. Put shortly: as §1
Assay [8] has as its system Mus musculus. Description: Inhibition of lipogenesis in C57BL/6 mouse supplemented with normal chow diet assessed as decrease in PPARgamma protein expression at 20 mg/kg/day, ip administered for 1 week measured measured by western blot analysis. The class given is functional, organism-based. Particulars: time 1.0 weeks. The procedure, abridged: as §1
Assay [9] deals with Adipocyte. Description: Inhibition of lipogenesis in mouse adipocytes isolated stromal vascular cells assessed as decrease in FABP4 mRNA expression measured after 24 hrs by RT-qPCR assay. It is filed as functional, cell-based. The procedure, abridged:
(§2)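 Stromal vascular cells from inguinal WAT of C57BL/6 mice, grown in DMEM/F12 + 10% FBS at 37 °C, 10% CO2. At confluence, induced 48 h with 5 μg/ml insulin, 1 μM dexamethasone, 0.5 mM isobutylmethylxanthine, then 6 days in 5 μg/ml insulin; fully differentiated day 8. Mature adipocytes exposed to inhibitor 24 h. Total RNA by Trizol, SYBR Green RT-qPCR; protein by western blot.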

Assay [10] has as its system Adipocyte. Description: Inhibition of lipogenesis in mouse adipocytes isolated stromal vascular cells assessed as decrease in LPL mRNA expression measured after 24 hrs by RT-qPCR assay. It is filed as functional, cell-based. Put shortly:
as §2

In assay [11] the test system is Adipocyte. Description: Inhibition of lipogenesis in mouse adipocytes isolated stromal vascular cells assessed as decrease in C/EBPalpha protein expression measured after 24 hrs by western blot analysis. It is filed as functional, cell-based.
Assay [12] concerns Mus musculus. Description: Inhibition of hepatic lipogenesis in C57BL/6 mouse supplemented with normal chow diet assessed as effect on ACO mRNA expression at 20 mg/kg/day, ip administered for 1 week measured by RT-qPCR assay. The class given is functional, organism-based. Particulars: time 1.0 weeks. Put shortly:
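Normal-chow male C57BL/6 mice, 8 weeks old, were injected ip at 20 mg·kg−1·day−1 daily for 7 days or given vehicle. Liver RNA was extracted with Trizol, and fatty-acid-oxidation gene transcripts were quantified by SYBR Green RT-qPCR. n = 5–9; mean ± SEM.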

The subject of assay [13] is Hepatocyte. Description: Inhibition of lipogenesis in mouse primary hepatocytes assessed as increase in CPT1alpha mRNA expression at 3 uM in presence of 100 nM insulin and 5 to 25 mM glucose measured after 18 hrs by RT-qPCR assay. The class given is functional, cell-based. The procedure, abridged: (§3)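 Primary hepatocytes isolated from C57BL/6 mice by two-step perfusion. Cells incubated 18 h with 3 μM inhibitor, with 0 or 100 nM insulin and 5 or 25 mM glucose. Transcripts quantified by SYBR Green RT-qPCR after Trizol RNA extraction; proteins by western blot of lysates. Mean ± SEM.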

In assay [14] the test system is Hepatocyte. Description: Inhibition of lipogenesis in mouse primary hepatocytes assessed as increase in ACO mRNA expression at 3 uM in presence of 100 nM insulin and 5 to 25 mM glucose measured after 18 hrs by RT-qPCR assay. It is filed as functional, cell-based. The procedure, abridged:
as §3

In assay [15] the test system is Hepatocyte. Description: Inhibition of glucogenesis in mouse primary hepatocytes stimulated with 100 uM 8-Br-cAMP assessed as effect on pAMPK protein expression at 3 uM measured after 1 hr by western blot analysis. It is filed as functional, cell-based. The procedure, abridged:
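Primary hepatocytes from C57BL/6 mice, isolated by two-step perfusion, were co-treated with 3 μM A-485 and 100 μM 8-Br-cAMP for 1 h. Phospho-CREB, phospho-AMPK and phospho-TORC2 were detected by western blot of cell lysates. Three independent experiments; mean ± SEM.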

The test system of assay [16] is Hepatocyte. Description: Inhibition of glucogenesis in mouse primary hepatocytes stimulated with 100 uM 8-Br-cAMP assessed as effect on PGC1alpha protein expression at 3 uM measured after 12 hrs by western blot analysis. The class given is functional, cell-based. The procedure, abridged: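 Primary mouse hepatocytes incubated 12 h with 3 μM compound and 100 μM 8-Br-cAMP. Lysates western blotted for FOXO1, C/EBPα or PGC1α. Three independent experiments.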

Assay [17] deals with CREB-binding protein/Histone acetyltransferase p300 (Homo sapiens) (UniProt Q09472+Q92793). Description: Inhibition of CBP/p300 in mouse primary hepatocytes stimulated with 100 uM 8-Br-cAMP assessed as decrease in half-life of endogenous FOXO1 at 3 uM in presence of 10 ug/ml cycloheximide. It is filed as cell-based. As to conditions: Primary hepatocyte. Put shortly:
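Primary mouse hepatocytes in 100 μM 8-Br-cAMP treated with 3 μM compound and 10 μg/ml cycloheximide for the indicated times. Endogenous FOXO1 immunoblotted; band intensity quantified. Three independent experiments.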

The test system of assay [18] is Hepatocyte. Description: Inhibition of glucogenesis in mouse primary hepatocytes stimulated with 100 uM 8-Br-cAMP assessed as decrease in PEPCK protein expression at 3 uM in presence of cAMP measured after 16 hrs by western blot.

Calls of active or inactive are those of the source. The rule behind the calls is not given here.

CREB-binding protein/Histone acetyltransferase p300 (Homo sapiens), sequence (Q09472 whole entry, looked up): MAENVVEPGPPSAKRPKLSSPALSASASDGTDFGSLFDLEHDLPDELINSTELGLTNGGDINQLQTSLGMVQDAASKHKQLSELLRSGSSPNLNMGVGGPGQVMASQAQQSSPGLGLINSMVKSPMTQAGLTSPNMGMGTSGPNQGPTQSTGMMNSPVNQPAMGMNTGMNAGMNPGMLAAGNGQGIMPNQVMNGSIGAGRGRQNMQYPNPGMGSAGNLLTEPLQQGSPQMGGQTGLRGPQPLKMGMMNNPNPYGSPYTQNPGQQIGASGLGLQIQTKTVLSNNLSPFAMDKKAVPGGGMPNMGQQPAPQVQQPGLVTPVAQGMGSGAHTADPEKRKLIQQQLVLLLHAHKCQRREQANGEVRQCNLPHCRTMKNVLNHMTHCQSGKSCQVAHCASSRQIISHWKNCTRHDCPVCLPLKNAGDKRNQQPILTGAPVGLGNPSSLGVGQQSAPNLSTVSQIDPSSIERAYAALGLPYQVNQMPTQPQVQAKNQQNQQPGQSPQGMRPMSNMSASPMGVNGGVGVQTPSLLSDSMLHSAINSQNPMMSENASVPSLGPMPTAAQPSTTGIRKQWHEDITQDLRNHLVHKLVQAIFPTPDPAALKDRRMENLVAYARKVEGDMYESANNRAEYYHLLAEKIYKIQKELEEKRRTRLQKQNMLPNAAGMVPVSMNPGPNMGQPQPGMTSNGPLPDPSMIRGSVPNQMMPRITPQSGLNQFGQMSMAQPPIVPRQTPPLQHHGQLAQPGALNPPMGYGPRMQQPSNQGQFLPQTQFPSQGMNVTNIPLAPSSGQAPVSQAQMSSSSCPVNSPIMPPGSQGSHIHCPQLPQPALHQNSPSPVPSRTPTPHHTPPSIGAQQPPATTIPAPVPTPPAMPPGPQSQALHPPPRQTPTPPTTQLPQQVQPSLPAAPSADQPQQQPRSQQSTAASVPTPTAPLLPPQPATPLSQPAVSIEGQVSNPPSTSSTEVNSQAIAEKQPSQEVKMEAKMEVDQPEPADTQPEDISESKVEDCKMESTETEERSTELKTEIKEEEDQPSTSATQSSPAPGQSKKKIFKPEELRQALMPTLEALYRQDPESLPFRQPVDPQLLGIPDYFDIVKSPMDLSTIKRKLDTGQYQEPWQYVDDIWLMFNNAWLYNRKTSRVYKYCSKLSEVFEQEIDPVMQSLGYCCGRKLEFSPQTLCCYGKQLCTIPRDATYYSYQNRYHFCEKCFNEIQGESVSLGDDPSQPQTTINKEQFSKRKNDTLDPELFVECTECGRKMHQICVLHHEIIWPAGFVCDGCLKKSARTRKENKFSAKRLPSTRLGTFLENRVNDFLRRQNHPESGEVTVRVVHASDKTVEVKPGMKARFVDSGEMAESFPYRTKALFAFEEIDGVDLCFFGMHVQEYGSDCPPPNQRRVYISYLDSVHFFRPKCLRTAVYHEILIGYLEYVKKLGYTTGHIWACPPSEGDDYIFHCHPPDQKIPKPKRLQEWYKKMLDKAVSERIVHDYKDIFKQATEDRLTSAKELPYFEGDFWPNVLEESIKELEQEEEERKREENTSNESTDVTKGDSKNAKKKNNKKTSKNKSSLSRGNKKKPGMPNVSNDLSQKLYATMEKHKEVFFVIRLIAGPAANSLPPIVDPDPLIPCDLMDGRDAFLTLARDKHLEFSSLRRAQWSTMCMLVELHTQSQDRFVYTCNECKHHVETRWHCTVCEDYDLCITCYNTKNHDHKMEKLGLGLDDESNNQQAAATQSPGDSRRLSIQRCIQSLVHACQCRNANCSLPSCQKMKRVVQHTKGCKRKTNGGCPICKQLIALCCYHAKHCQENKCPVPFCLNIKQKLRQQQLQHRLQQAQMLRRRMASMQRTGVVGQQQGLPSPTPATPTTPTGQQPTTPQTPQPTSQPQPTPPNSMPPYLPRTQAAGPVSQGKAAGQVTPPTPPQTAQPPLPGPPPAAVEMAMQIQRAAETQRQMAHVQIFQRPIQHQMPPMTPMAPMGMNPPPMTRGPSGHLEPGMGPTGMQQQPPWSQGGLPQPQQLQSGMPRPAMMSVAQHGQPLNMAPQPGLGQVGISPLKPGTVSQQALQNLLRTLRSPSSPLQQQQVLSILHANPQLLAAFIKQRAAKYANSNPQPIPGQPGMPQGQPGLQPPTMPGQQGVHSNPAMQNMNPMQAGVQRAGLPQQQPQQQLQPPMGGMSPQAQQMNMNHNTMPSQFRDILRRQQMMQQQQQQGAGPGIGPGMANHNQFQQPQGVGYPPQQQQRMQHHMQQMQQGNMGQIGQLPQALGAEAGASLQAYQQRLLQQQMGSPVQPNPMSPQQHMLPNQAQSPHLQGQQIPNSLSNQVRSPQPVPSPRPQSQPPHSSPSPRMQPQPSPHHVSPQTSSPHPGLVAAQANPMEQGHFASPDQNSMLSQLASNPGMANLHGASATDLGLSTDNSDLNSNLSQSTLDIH
CREB-binding protein/Histone acetyltransferase p300 (Homo sapiens), sequence (Q92793 whole entry, looked up): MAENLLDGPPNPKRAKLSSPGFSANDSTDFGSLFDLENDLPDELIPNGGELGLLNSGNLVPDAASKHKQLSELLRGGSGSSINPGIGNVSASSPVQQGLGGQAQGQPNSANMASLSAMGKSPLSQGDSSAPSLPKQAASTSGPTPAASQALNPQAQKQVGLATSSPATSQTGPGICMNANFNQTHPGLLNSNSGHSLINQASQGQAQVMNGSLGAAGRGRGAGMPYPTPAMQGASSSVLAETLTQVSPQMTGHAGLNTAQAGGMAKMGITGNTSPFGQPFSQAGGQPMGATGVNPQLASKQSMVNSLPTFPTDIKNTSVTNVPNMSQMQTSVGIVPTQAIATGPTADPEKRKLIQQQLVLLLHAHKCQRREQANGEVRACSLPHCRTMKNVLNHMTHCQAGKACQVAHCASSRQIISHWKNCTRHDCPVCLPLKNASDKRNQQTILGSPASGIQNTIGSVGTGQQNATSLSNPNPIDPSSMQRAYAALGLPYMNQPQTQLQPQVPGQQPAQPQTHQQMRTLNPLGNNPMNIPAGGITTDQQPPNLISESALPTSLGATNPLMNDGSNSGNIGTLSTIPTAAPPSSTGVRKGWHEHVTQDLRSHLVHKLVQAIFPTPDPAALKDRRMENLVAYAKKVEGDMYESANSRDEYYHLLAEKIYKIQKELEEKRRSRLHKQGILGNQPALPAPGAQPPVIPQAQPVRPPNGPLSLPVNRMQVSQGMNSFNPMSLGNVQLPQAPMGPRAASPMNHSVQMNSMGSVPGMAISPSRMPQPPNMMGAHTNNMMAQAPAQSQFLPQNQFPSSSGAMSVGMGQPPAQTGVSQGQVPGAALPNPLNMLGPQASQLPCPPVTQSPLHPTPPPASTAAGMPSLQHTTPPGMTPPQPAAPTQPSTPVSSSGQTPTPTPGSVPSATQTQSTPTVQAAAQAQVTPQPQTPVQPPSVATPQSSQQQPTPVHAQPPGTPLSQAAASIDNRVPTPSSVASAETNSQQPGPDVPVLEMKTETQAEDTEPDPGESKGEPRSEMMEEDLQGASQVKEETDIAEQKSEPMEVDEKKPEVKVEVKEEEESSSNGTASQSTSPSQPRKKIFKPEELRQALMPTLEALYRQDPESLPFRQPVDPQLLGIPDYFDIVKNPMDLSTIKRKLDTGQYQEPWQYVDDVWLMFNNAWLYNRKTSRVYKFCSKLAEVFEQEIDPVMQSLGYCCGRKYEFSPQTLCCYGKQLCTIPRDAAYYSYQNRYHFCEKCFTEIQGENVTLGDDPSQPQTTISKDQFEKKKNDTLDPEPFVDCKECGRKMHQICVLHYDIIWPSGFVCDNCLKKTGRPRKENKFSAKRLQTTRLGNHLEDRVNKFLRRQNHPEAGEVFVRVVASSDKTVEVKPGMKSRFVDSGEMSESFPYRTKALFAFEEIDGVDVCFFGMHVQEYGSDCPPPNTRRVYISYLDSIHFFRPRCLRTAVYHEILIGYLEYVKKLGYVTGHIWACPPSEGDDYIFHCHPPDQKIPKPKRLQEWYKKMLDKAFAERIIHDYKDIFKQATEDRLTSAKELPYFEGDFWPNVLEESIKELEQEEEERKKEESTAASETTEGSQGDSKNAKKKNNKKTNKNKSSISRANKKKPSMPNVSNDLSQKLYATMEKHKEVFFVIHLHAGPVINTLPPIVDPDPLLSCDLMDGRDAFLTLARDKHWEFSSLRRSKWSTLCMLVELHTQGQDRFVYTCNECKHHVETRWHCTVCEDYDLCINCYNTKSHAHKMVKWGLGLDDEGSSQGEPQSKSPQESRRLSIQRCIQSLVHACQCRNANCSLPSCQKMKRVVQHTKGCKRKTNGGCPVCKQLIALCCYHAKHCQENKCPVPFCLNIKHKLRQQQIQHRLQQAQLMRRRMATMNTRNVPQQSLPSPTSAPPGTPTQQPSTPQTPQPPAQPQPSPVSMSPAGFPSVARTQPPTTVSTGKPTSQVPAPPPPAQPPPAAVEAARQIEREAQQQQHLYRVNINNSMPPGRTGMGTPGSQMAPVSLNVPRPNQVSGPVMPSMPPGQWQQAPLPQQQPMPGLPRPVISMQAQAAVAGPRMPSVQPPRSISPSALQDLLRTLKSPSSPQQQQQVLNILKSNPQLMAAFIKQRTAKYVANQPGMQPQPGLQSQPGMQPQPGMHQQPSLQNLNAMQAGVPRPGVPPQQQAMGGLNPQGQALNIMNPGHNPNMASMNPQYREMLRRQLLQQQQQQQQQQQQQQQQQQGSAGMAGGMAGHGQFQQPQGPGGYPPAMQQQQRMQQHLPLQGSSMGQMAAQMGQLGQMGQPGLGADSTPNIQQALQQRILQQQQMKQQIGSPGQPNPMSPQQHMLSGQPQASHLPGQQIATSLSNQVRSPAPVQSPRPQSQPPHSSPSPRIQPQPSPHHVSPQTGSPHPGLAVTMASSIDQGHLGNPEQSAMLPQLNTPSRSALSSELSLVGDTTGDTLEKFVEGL

For `CNC(=O)Nc1ccc2c(c1)CCS21OC(=O)N(CC(=O)N(Cc2ccc(F)cc2)[C@@H](C)C(F)(F)F)C1=O` (stereo partly drawn), the outcome in the assay on Mus musculus [1], with Mus musculus [2], in the assay with Mus musculus [3] and with Mus musculus [4] was Active. Also, the inhibition entry in the assay with Mus musculus [5], in the assay with Mus musculus [7], in the assay with Mus musculus [8], in the assay with Adipocyte [9], in the assay on Adipocyte [10] and in the assay on Adipocyte [11] was “Active” each time. Further, the inhibition result (in the assay on Hepatocyte [13]; in the assay on Hepatocyte [14]; in assay [17]; in the assay with Hepatocyte [18]) was “Active” in each case. Further, the inhibition result with Mus musculus [6], in the assay with Mus musculus [12], in the assay on Hepatocyte [15] and with Hepatocyte [16] was “inactive” each time.

Source of the values: ChEMBL document CHEMBL5674890, “Selective inhibition of CBP/p300 HAT by A-485 results in suppression of lipogenesis and hepatic gluconeogenesis” (Cell Death Dis, 2020).
